Three compounds from ChEMBL document CHEMBL5030552, “Computational Design of Potent D-Peptide Inhibitors of SARS-CoV-2” (J Med Chem, 2021) can be followed below.

One data set deals with Spike glycoprotein (Severe acute respiratory syndrome coronavirus 2, UniProt P0DTC2). Description: Binding affinity to SARS-CoV-2 spike protein receptor-binding domain by biolayer interferometry (BLI) assay. Summed up: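 BLI was run at 25 °C with shaking at 1000 rpm. His-tagged RBD (200 nM) was loaded on Ni-NTA sensors, then peptides were applied at several concentrations, and dissociation was read in baseline wells. Signals were referenced against His-tagged SUMO and RBD-only sensors. Subtracted curves were fitted for ka, kd and Kd.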

In a further data set the test system is Vero. Description: Cytotoxicity against African green monkey Vero cells assessed as viable cells measured by MTS assay. The data set is classed as cell-based. The note with it: chlorocebus sabaeus. Summed up:
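Vero cells (1.5 × 10⁴/well, 24 h growth) were exposed in the neutralization-assay format without virus. Peptides were twofold-diluted from 100 to 0.1953 μM from DMSO stocks diluted in PBS. Viability was read with MTS.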

The subject of another data set is SARS-CoV-2. Description: Antiviral activity against SARS-CoV-2 assessed as neutralization viral infection in Vero cells by measuring cytopathic effect incubated for 4 days by crystal violet staining based assay. The data set is classed as functional, organism-based. The conditions noted are these: Severe acute respiratory syndrome coronavirus 2, Vero, 96 h.
Data set [1] in a line: Stability of the compound in proteinase K (unknown origin) in presence of serum assessed as loss of peptide measured after 2.5 hr. The data set is classed as ADME. The note with it: read-out: Drug degradation.

The structures appear in SMILES notation. pIC50, pKd: −log10 of the molar value.

At Spike glycoprotein, `CC[C@@H](C)[C@@H](N)C(=O)N[C@H](CC(N)=O)C(=O)N[C@H](CCC(N)=O)C(=O)N[C@H](Cc1ccc(O)cc1)C(=O)N[C@H](CCSC)C(=O)N[C@H](CCC(=O)O)C(=O)N[C@H](CCC(=O)O)C(=O)N[C@@H](C(=O)N[C@H](CCC(=O)O)C(=O)N[C@H](Cc1cnc[nH]1)C(=O)N[C@H](C)C(=O)N[C@H](C)C(=O)N[C@H](CO)C(=O)N[C@H](CCCNC(=N)N)C(=O)N[C@H](Cc1ccccc1)C(=O)N[C@H](C)C(=O)N[C@H](Cc1ccc(O)cc1)C(=O)N[C@H](Cc1ccccc1)C(=O)N[C@H](Cc1ccccc1)C(=O)N[C@H](Cc1ccc(O)cc1)C(=O)N[C@H](CCC(N)=O)C(=O)N[C@H](Cc1cnc[nH]1)C(=O)N[C@H](CC(C)C)C(=O)N[C@H](C)C(=O)O)[C@H](C)CC` had a pKd of 6.98.
Regarding `CC[C@@H](C)[C@@H](NC(=O)CNC(=O)[C@@H](CC(C)C)NC(=O)CNC(=O)[C@@H](CCCCN)NC(=O)CNC(=O)[C@@H](CC(=O)O)NC(=O)[C@@H](Cc1ccccc1)NC(=O)[C@H](N)CCCNC(=N)N)C(=O)N[C@H](Cc1ccc(O)cc1)C(=O)N[C@H](CCC(N)=O)C(=O)N[C@H](Cc1ccc(O)cc1)C(=O)N[C@H](CCSC)C(=O)N[C@H](CCC(=O)O)C(=O)N[C@H](CCC(=O)O)C(=O)N[C@@H](C(=O)N[C@H](CCC(=O)O)C(=O)N[C@H](Cc1cnc[nH]1)C(=O)N[C@H](C)C(=O)N[C@H](C)C(=O)N[C@H](CO)C(=O)N[C@H](CCCNC(=N)N)C(=O)N[C@H](Cc1ccccc1)C(=O)N[C@H](C)C(=O)N[C@H](Cc1ccc(O)cc1)C(=O)N[C@H](Cc1ccccc1)C(=O)N[C@H](Cc1ccccc1)C(=O)N[C@H](Cc1ccc(O)cc1)C(=O)N[C@H](CCC(N)=O)C(=O)N[C@H](Cc1cnc[nH]1)C(=O)N[C@H](CC(C)C)C(=O)N[C@H](C)C(=O)O)[C@H](C)CC`, the Activity entry with Vero was “Non-Toxic”. The pIC50 in the data set with SARS-CoV-2 is 5.24. Further, on Spike glycoprotein, the pKd was 7.54. The metabolised at 2.5 h in data set [1] was determined as 87.5%.
The matching figures for `CC[C@@H](C)[C@@H](NC(=O)[C@@H](Cc1cnc[nH]1)NC(=O)[C@H](NC(=O)[C@@H](CCC(=O)O)NC(=O)[C@@H](CCC(=O)O)NC(=O)[C@@H](CCSC)NC(=O)[C@@H](CC(C)C)NC(=O)[C@@H](C)NC(=O)[C@@H](Cc1ccc(O)cc1)NC(=O)[C@@H](CC(C)C)NC(=O)[C@@H](C)NC(=O)[C@H](NC(=O)[C@@H](CCC(N)=O)NC(=O)[C@H](N)CC(C)C)[C@H](C)O)[C@H](C)CC)C(=O)N[C@H](C)C(=O)N[C@H](C)C(=O)N[C@H](CC(C)C)C(=O)N[C@H](CCC(=O)O)C(=O)N[C@H](CCCCN)C(=O)N[C@@H](C(=O)N[C@H](Cc1c[nH]c2ccccc12)C(=O)N[C@@H](C(=O)N[C@H](C)C(=O)N[C@H](CC(C)C)C(=O)N[C@H](CCCNC(=N)N)C(=O)N[C@H](Cc1cnc[nH]1)C(=O)N[C@H](CCC(N)=O)C(=O)N[C@H](Cc1ccc(O)cc1)C(=O)N[C@@H](C(=O)O)[C@H](C)O)[C@H](C)O)[C@H](C)O`: “Non-Toxic”, 5.18, 7.51 and 82.9%.
